Test results from paper PMC5075014 (Medicinal Chemistry Research, 2016).

System: MCF-7 (human breast cancer) cell line
Experiment: WST-1 assay, anticancer activity, breast cancer MCF-7
Format: cell-based
Settings: MCF-7 cell line
Outline: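 Cells were grown at 37 °C under 5 % CO2 and seeded at 1 × 10^4 cells/well in DMEM with 10 % FCS, streptomycin and penicillin. They were exposed to the test compound at 0–100 μg/mL for 72 h, then given WST-1 for 1 h. Absorbance was read at 450 nm against a background control, with a 600 nm reference. Values are means of at least two independent experiments run in triplicate.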

## CN(C)CCCN1c2ccccc2Sc2cccnc21 [Prothipendyl, 10-dimethylaminopropyl-1-azaphenothiazine]
  times less active than the most active diazaphenothiazines: 5-6 times
